According to paper PMC10601058 (ACS Omega, 2023):

Tests used:
[1] = test system: nitric oxide (NO) production in RAW 264.7 stimulated by LPS; assay: Nitric oxide inhibition in RAW 264.7 induced by LPS; assay type: cell-based; conditions: Mus musculus, RAW264.7, 24 h, read-out: no. inhibition %
In short: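 Mouse RAW 264.7 cells at 1 × 10^6 cells/mL were treated with test compound at 10 μM or L-NAME at 250 μM. After 1 h, 1 μg/mL LPS was added for 24 h. Supernatant nitrite was measured with Griess reagent at 540 nm against a standard curve run alongside the samples.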

[2] = MTT cytotoxicity assay on RAW 264.7; assay type: cell-based; conditions: mouse, RAW 264.7 cells
In short: (§1)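 Cells were maintained in DMEM with 10% FBS and 1% pen-strep at 37 °C, 5% CO2, to 80% confluence. They were seeded in 96-well plates and exposed to test compound at 25 μM for 24 h. Viability was determined by MTT and given as % viability, mean ± SD of two independent experiments.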

[3] = MTT cytotoxicity assay on HepG2; assay type: cell-based; conditions: human, HepG2 cells
In short: as §1

pin-1 = conditions: read-out: IC50 (pin-1); cited from earlier work
HepG2 = conditions: dose of 100 μM; cited from earlier work

`COC(=O)[C@@H](N)CCCNC(N)=N[N+](=O)[O-]` [L-NAME, L-NG-nitro arginine methyl ester] showed an inhibition at 250 µM [1] of 84.76 ± 0.4%.

`CC(=O)O[C@@H]1CC[C@@]2(C)[C@@H](CC[C@]3(C)[C@@H]2C(=O)C=C2[C@@H]4[C@@H](C)[C@H](C)CC[C@]4(C)CC[C@]23C)[C@@]1(C)C(=O)O` [compound 1, 3-acetyl-11-keto-β-boswellic acid] gave a viability at 24 h, 25 µM [2] of 92 ± 1.2%, a viability at 24 h, 25 µM [3] of 86 ± 2.6% and an inhibition at 10 µM [1] of 74 ± 0.1%. For the same compound, the IC50 (pin-1) was 50 µM.

For `Cc1ccc(C(C)C)c(O)c1` [thymol], the “effect on APAP hepatotoxicity in HepG2” value (HepG2) is given as “ameliorated APAP hepatotoxicity”.
